# Bioassay records: PubChem, several laboratories
# VIM-2 inhibitor: VIM-2 metallo-beta-lactamase inhibitors, primary screen, biochemical, epi-absorbance readout, Pseudomonas aeruginosa enzyme; 0.89% of 290,000 active; purified VIM-2, nitrocefin hydrolysis, epi-absorbance fluorescence; inhibition, % at 5.6 µM; AID 1527, 2009;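 active = inhibition above the mean of all tested compounds plus 3 SD, cutoff set per screening run, cut at about 7.5% in these data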;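 note: red hydrolysis product quenches plate fluorescence so inhibitors raise well fluorescence; 0% = enzyme with DMSO and 100% = DMSO without enzyme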
# NadD block: inhibitors of S. aureus NadD, primary screen, biochemical, colorimetric, uHTS; Nicotinate-nucleotide adenylyltransferase NadD (Staphylococcus aureus N315); purified NadD enzyme, colorimetric absorbance read-out; inhibition, % at 20 µM; 0.78% of 360,000 active; in the data active = inhibition above about 26%
# IMP-1 inh-1: IMP-1 metallo-beta-lactamase inhibitors, primary screen, biochemical, epi-absorbance readout, Pseudomonas aeruginosa enzyme | purified IMP-1, nitrocefin hydrolysis, epi-absorbance fluorescence | metallo-beta-lactamase IMP-1 (Pseudomonas aeruginosa) | inhibition, % at 5.6 µM | 0.45% of 290,000 active | AID 1556, 2009;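 active = inhibition above the mean plus 3 SD of all compounds in the same screening run, cut at about 4.5% in these data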;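 note: 0% = IMP-1 with DMSO and 100% = DMSO wells lacking enzyme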
#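 Assay system: purified IMP-1; Quantity: IMP-1 0.2 nM before substrate addition; Medium: HEPES buffer pH 7.1 with ZnSO4 and Brij 35; Incubation: 15 min enzyme–compound preincubation, then 25 min nitrocefin reaction, 25 °C; Signal: fluorescence quenching readout, ex 480/em 530 nm; Controls: DMSO with and without IMP-1; Repeats: singlicate testing.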
# core dimer inh: inhibitors of HCV core protein dimerization, primary screen, biochemical, TR-FRET, high-throughput; TR-FRET GST/Flag-core106 dimerization, 1536-well; inhibition, % at 5 µM; 0.33% of 300,000 active; AID 1899, 2009;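 active = inhibition above the mean of all tested compounds plus 3 SD, set per screening campaign, cut at about 45% in these data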
#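 Material: Tagged HCV core106 pair (GST and Flag) | Amount: GST-core106 13.5 nM, Flag-core106 17 nM | Medium: KF-containing HEPES buffer, pH 7.45, DTT, CHAPS, BSA | Reagent: Eu donor and XL665 acceptor anti-tag antibodies | Schedule: 4 h at 22.5 °C | Technique: Time-resolved FRET, ex 340 nm, em 617 and 671 nm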
# IMP-1 inh-2: IMP-1 metallo-beta-lactamase inhibitors, confirmation, selectivity assay for selective VIM-2 inhibitor project, biochemical, epi-absorbance readout, triplicate; shares compounds with VIM-2 inhibitor; purified IMP-1, nitrocefin hydrolysis, epi-absorbance fluorescence; inhibition, % at 5.6 µM; 1,300 tested, under 10 active; call rule not given here;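 note: 0% = enzyme with vehicle and 100% = vehicle without enzyme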
# VIM-2 FRET ctr: VIM-2 inhibitors in FRET format, confirmation, artefact control for selective VIM-2 inhibitor project, biochemical, epi-absorbance artifact exclusion. purified VIM-2, CCF2 FRET substrate hydrolysis. 23% of 1,300 active. inhibition, % at 5.6 µM. shares compounds with VIM-2 inhibitor. AID 1857, 2009;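 active = inhibition above the mean of all tested compounds plus 3 SD, cut at about 19% in these data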;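 note: 0% = VIM-2 plus DMSO and 100% = no enzyme wells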
# TEM-1 counter: TEM-1 serine beta-lactamase inhibitors, counter-screen for VIM-2 inhibitor project, biochemical, epi-absorbance, HTS; shares compounds with VIM-2 inhibitor; Purified TEM-1, nitrocefin hydrolysis, epi-absorbance fluorescence; inhibition, % at 5.6 µM; 3% of 1,300 active;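 active = inhibition above that campaign's mean inhibition plus 3 SD, cut at about 0.46% in these data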;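 note: 0% = TEM-1 with DMSO and 100% = TEM-1 with 100 µM potassium clavulanate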
# Target sequence (P62593 whole entry, looked up): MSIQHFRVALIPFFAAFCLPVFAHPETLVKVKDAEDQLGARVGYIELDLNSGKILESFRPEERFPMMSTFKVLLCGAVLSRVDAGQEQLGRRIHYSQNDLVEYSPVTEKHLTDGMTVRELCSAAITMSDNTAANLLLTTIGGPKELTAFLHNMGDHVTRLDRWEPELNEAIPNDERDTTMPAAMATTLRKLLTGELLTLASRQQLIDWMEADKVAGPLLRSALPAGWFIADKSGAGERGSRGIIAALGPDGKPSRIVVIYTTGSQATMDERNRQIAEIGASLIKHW
# VIM-2 confirm 2: VIM-2 metallo-beta-lactamase inhibitors, confirmation, biochemical, epi-absorbance, hits shared with IMP-1 screen; 96% of 1,300 active; inhibition, % at 5.6 µM; purified VIM-2, nitrocefin hydrolysis; shares compounds with VIM-2 inhibitor;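 active = inhibition of the VIM-2 beta-lactamase enzyme above about 11% from the earlier first-round screen, limit read from the data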;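 note: 0% = VIM-2 with DMSO and 100% = buffer wells without enzyme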
# * marks the source's active call; other numbers are inactive results; · = no result shown. Only some compounds are listed: those with a hit (about 1.9% of all), similar ones and a draw of the others.
SMILES,VIM-2 inhibitor,NadD block,IMP-1 inh-1,core dimer inh,IMP-1 inh-2,VIM-2 FRET ctr,TEM-1 counter,VIM-2 confirm 2
CCN1CCN(C(=O)CCn2c(=O)c3cccn3c3cccnc32)CC1,17.3*,0.2,-3.1,3.0,-2.2,2.5,-4.3,25.2*
Cn1cnnc1SCc1ccccc1,-0.2,-3.6,1.8,0.6,·,·,·,·
C[C@H](NC(=O)c1ccc(C(C)(C)C)cc1)C(=O)N1CCOCC1,·,0.3,·,·,·,·,·,·
CC(=O)Nc1c(C(=O)c2ccccc2)oc2ccccc12,2.4,-3.5,-0.1,7.4,·,·,·,·
COc1ccccc1-n1c(-c2ccccc2)n[nH]c1=S,15.0*,-3.4,-3.6,-0.4,-2.3,45.8*,-6.9,26.2*
CCCCn1c(N)c(N(CCOC)C(=O)C2CC(=O)N(Cc3ccco3)C2)c(=O)[nH]c1=O (stereo not drawn),·,1.7,·,·,·,·,·,·
C[n+]1ccc(/C=N/Nc2nc(Cl)c(C#N)c(Cl)c2Cl)cc1,42.7*,5.5,-7.5,-1.5,-9.2,34.2*,-13.2,53.1*
CCSc1ccc2nnc(-c3cccc(F)c3)n2n1,12.4*,6.2,-1.9,1.6,-3.3,-8.6,-6.3,23.1*
O=c1[nH]c2ccccc2nc1Cc1ccc([N+](=O)[O-])cc1,-2.1,-1.2,-2.2,5.9,·,·,·,·
COc1cc(C(=O)OCC(=O)Nc2cccc(S(=O)(=O)N3CCCC3)c2)ccc1OCC(C)C,·,-5.1,·,3.2,·,·,·,·
Cc1cc(C)nc(NC(=S)Nc2ccccc2)n1,-4.8,-3.7,-1.5,-1.4,·,·,·,·
O=C(CCN1C(=O)/C(=C/c2ccco2)SC1=S)Nc1ccc(C(=O)O)c(O)c1,-2.9,3.3,1.9,4.4,·,·,·,·
COc1ccc(/C(O)=C2\C(=O)C(=O)N(Cc3ccco3)C2c2cc(OC)ccc2OC)cc1 (stereo not drawn),12.3*,11.9,-2.8,4.9,-4.0,35.0*,-6.3,25.9*
S=c1[nH]nc(-c2ccccc2)n1Cc1ccccc1,13.3*,6.1,1.8,1.7,-3.1,34.3*,-7.7,22.0*
C=CCn1c(SCC(C)=O)nc2scc(-c3ccc(C)o3)c2c1=O,-1.3,1.7,-2.6,-54.4,·,·,·,·
CC(=O)N1CCC2(CC1)C(C#N)=C(N)Oc1n[nH]c(CSc3ccc(C)cc3)c12,-1.3,-2.4,-4.7,-0.4,·,·,·,·
O=C(CCN1C(=O)/C(=C/c2ccccc2F)SC1=S)NCCCn1ccnc1,36.5*,5.6,-1.4,0.1,-2.2,44.0*,-8.4,41.4*
Cc1cc(NCCCCO)n2c(nc3ccccc32)c1C#N,19.2*,-3.2,-2.5,-7.9,-3.2,-9.8,-7.2,40.1*
O=C(NCc1ccc2[nH]c3c(c2c1)CCCC3)c1ccc(S(=O)(=O)N2CCOCC2)cc1,13.6*,0.3,1.8,2.8,0.3,28.2*,-3.0,23.4*
O=C1Nc2ccccc2C1(O)C/C(=N/O)c1ccccc1 (stereo not drawn),-4.4,2.1,-2.8,-1.2,·,·,·,·
O=c1c2ccccc2nnn1Cc1nnc(-c2ccccc2Br)o1,17.2*,1.4,-2.5,-5.8,-1.7,20.9*,-3.4,13.2*
Cc1ccc(Nc2c3c(nc4ncnn24)CCC3)cc1,17.2*,-2.1,-1.2,-0.3,-3.2,1.0,-4.7,24.1*
